5HT1a antag = human 5-HT1a receptor antagonists, primary screen, cell-based, CHO, Ga15 NFAT-bla reporter | 5-hydroxytryptamine receptor 1A (Homo sapiens), P08908 | CHO 5-HT1a Ga15 NFAT-bla reporter, antagonist mode | inhibition, % at 10 µM | 0.68% of 62,000 active | AID 612, 2007;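 active = inhibition above the mean of all tested compounds plus 3 SD, cut at about 43% in these data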;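 also: receptor stimulated by 5-CT agonist at 100 nM near EC80; beta-lactamase reporter measured by ratiometric fluorescence of a cleavable substrate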
Target sequence (P08908 whole entry, looked up): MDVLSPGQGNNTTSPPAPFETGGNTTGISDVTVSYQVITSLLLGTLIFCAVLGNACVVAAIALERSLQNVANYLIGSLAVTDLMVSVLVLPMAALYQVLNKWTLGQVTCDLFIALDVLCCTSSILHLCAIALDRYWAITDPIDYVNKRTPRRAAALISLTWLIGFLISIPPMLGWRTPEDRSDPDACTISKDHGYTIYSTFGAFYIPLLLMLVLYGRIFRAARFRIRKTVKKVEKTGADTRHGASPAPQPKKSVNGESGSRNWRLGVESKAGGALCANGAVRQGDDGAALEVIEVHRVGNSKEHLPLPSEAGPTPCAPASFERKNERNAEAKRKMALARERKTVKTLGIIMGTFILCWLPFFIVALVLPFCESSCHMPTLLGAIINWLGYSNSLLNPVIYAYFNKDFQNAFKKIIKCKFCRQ
S1P1 ag pot = S1P1 agonists and agonism potentiators, primary screen, cell-based, primary and confirmation screens, CRE-bla reporter | 0.57% of 56,000 active | S1P1 CRE-bla cells, forskolin, beta-lactamase FRET, potentiator mode; S1P1 agonist co-added at EC20, 2 nM; 100% = saturating reference agonist, 0% = basal | Sphingosine 1-phosphate receptor 1 (Homo sapiens), P21453 | activation, % at 9.5 µM | AID 449, 2006;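 active = activation above a cutoff set at the mean activation of all tested compounds plus 3 SD, cut at about 54% in these data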;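 also: forskolin at 4 µM as EC80 and the EC20 agonist is SEW2871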
HTR1E agonist = 5-HT1E receptor agonists, primary screen, cell-based, HTS; 5-hydroxytryptamine receptor 1E (Homo sapiens), P28566; CHO 5-HT1E Ga15 NFAT-bla reporter, FRET; 0% DMSO wells, 100% control agonist wells; activation, % at 6 µM; 0.69% of 65,000 active; AID 574, 2007;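 active = activation above a set limit, the screen-wide mean activation plus 3 SD, cut at about 8.5% in these data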
5HT1a ag = human 5-HT1a receptor agonists, primary screen, cell-based, CHO, Ga15 NFAT-bla reporter; CHO 5-HT1a Ga15 NFAT-bla reporter, FRET ratio; 0% basal, 100% maximal reference agonist; 0.56% of 65,000 active; 5-hydroxytryptamine receptor 1A (Homo sapiens), P08908; activation, % at 10 µM;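 active = activation above the screen-wide mean activation plus 3 SD, cut at about 19% in these data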
HTR1E antagonist = 5-HT1E receptor antagonists, primary screen, cell-based, HTS. CHO 5-HT1E Ga15 NFAT-bla reporter, FRET, antagonist. 5-hydroxytryptamine receptor 1E (Homo sapiens), P28566. 0.99% of 65,000 active. inhibition, % at 6 µM;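 active = inhibition above a set limit, the mean inhibition across every tested compound plus 3 SD, cut at about 29% in these data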;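 also: signal is the 460 over 535 nm emission ratio of beta-lactamase substrate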
S1P3 agonist = human S1P3 receptor agonists, primary screen, cell-based, primary and confirmation, NFAT-BLA reporter; AID 373, 2006; activation, % at 4.5 µM; S1P3 NFAT-BLA reporter cells, agonism, FRET ratio; relative to 1 µM S1P, basal subtracted; 0.1% of 60,000 active; Sphingosine 1-phosphate receptor 3 (Homo sapiens), Q99500;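 active = activation above the screen-wide mean plus 3 SD, cut at about 4.5% in these data, passing the limit was not always enough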
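Measure – % activation relative to 1 µM S1P (100%), per plate · System – stable CHO line with human S1P3, Gα16, NFAT-BLA reporter · Timing – cells plated overnight, compound 4 h 37 °C, substrate 2 h RT · Technique – fluorescent BLA substrate, ex 405 nm, em 460/535 nm ratio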
Large screens that a line does not name were inactive. Sampled rows, rich in hits. Any-hit rate of the full collection: about 3%.

O=C(c1ccco1)N(CCCN1CCOCC1)c1nc(-c2ccc(F)cc2)cs1	none
CCOC(=O)c1oc2ccccc2c1NC(=O)c1ccccc1OC	5HT1a antag 49, HTR1E antagonist 47
CN(C)/C=N/c1cnc(C(=O)c2ccc(Cl)cc2)n1C	none
CCCS(=O)(=O)c1nnnn1-c1cccc(OC)c1	5HT1a antag 108.6, S1P1 ag pot 116.2, HTR1E antagonist 106.4
COc1cc(Cn2c(N)c(C#N)c3nc4ccccc4nc32)cc(OC)c1	5HT1a ag 21
O=C(O)CC1C(=O)NCCN1Cc1ccc(F)c(F)c1 (configuration not stated)	HTR1E agonist 22.3
COc1cccc(Oc2cnc(N)nc2-c2ccc(OC)cc2O)c1	none
CCCCc1ccc(Nc2nc(CCC)cc(=O)[nH]2)cc1	5HT1a antag 45
c1ccc2c(CNCCN3CCOCC3)cccc2c1	none
CCn1c(=O)cc(SCC(=O)NCCCN2CCN(c3ccccc3F)CC2)c2ccccc21	5HT1a antag 69
CN1C(=O)CC(N2CCN(CCN=CC3=C(O)CC(C)(C)CC3=O)CC2)C1=O (configuration not stated)	5HT1a antag 55
c1ccc(-c2nn3c(-c4ccncc4)nnc3s2)nc1	none
Nc1nsc2ccccc12	5HT1a antag 73
O=C(NCCCN1CCN(c2cccc(Cl)c2)CC1)C1CCC(=O)N1Cc1ccccc1Cl (configuration not stated)	HTR1E agonist 14
CCN(Cc1ccccc1)C(c1cccc(C#N)c1)c1nnnn1C(C)(C)C (configuration not stated)	5HT1a antag 44.2
CCC(C)(C)NC(=O)C(c1cccnc1)N(CCOC)C(=O)Cn1nnc2ccccc21 (configuration not stated)	none
O=C(Nc1ccc(N2CCOCC2)c(Cl)c1)c1cccc(F)c1	S1P1 ag pot 88.2
Cc1cc(=O)oc2cc3c(cc12)OCCO3	none
Cc1nonc1NC(=O)c1ccc(Cl)c(S(=O)(=O)N2CCCCC2)c1	none
O=C(NC(=O)N1CCN(c2ccccc2F)CC1)c1ccccc1	HTR1E agonist 18
COC(=O)C1=CN(CCCN2CCCC2=O)C=C(C(=O)OC)C1c1ccccc1C(F)(F)F	5HT1a ag 25
CC(C)=CCSc1nnc([C@@H](NC(=O)OC(C)(C)C)C(C)C)o1	none
COc1ccc(-c2cc(C(F)(F)F)nc(NCc3ccco3)n2)cc1OC	none (no result: S1P1 ag pot, S1P3 agonist)
CCC(=O)OC1=C2C(=Nc3c(c(=O)n(C)c(=O)n3C)C2c2ccccc2)c2ccccc21 (configuration not stated)	none (no result: 5HT1a antag)
COc1ccc2[nH]c(=O)c3c(c2c1)OC(C)(C)C=C3	5HT1a antag 60
COc1ccc(-c2cc(-c3cccs3)c(C#N)c(SCC(=O)NCc3ccco3)n2)cc1	HTR1E antagonist 32
CC(C)Oc1cccc(C(=O)Nc2ccccc2N2CCOCC2)c1	HTR1E antagonist 31.8
Cc1cn(S(=O)(=O)c2ccc(Br)c3ccccc23)cn1	none
CN(C)CCNC(=O)C(C(=O)c1ccc(F)cc1)n1ccccc1=O (configuration not stated)	5HT1a ag 120
CC(CCc1ccccc1)NC(=O)CSc1nc(N)cc(N)n1 (configuration not stated)	HTR1E agonist 58
CCOC(=O)/C=C/S(=O)(=O)c1ccc(NC(C)=O)cc1	5HT1a antag 98.4, S1P1 ag pot 151.7, HTR1E antagonist 89.2
N#Cc1cc2c(=O)n3ccccc3nc2n(CCCN2CCOCC2)c1=O	none
O=C(Cc1ccccc1)Nc1ccc(NC(=O)c2ccco2)nc1	none
COC(=O)c1ccc(Oc2cc(C)nc(-n3nc(C)cc3C)n2)cc1	5HT1a antag 65.4, HTR1E antagonist 90.3
CC(=O)Nc1ccc2nc(-c3cccnc3)[nH]c2c1	HTR1E agonist 17 (no result: S1P1 ag pot, S1P3 agonist)
N#Cc1c(NC(=O)CCC(=O)O)sc2c1CCCC2	none (no result: 5HT1a antag)
COc1cc2c(C(=O)NCCCN3CCN(c4cccc(Cl)c4)CC3)cn(C)c(=O)c2cc1OC	HTR1E agonist 16 (no result: S1P1 ag pot, S1P3 agonist)
CCOC(=O)c1oc2ccccc2c1NC(=O)COc1cccc(OC)c1	none
O=C(Nc1nc2ccccc2n1Cc1ccccc1)c1ccco1	5HT1a antag 60
CC(=O)Nc1cccc(-c2nc3ccc(NC(C)=O)cc3[nH]2)c1	none
CCCCCCc1cc2cc(C(=O)NC)c(=N)oc2cc1O	5HT1a ag 33 (no result: 5HT1a antag)
CCOC(=O)CC(=O)CSc1ccc2nnc(-c3cccc(F)c3)n2n1	none
O=C1CCCCCN1C(=O)c1cccc(C(=O)N2CCCCCC2=O)c1	none
CC1CN(C(=O)CN2C(=O)NC3(CCCCCCC3)C2=O)CC(C)O1 (configuration not stated)	HTR1E agonist 20
Cc1ccccc1-c1nc(CN2CCC(C(=O)NCCCN3CCCC3)CC2)c(C)o1	HTR1E agonist 17
COc1ccc(C2=NOC(C(=O)Nc3cc(Br)ccc3O)C2)cc1OC (configuration not stated)	HTR1E antagonist 37
Cc1ccc2c(CC(=O)Nc3nc(C)cs3)coc2c1	none (no result: S1P1 ag pot, S1P3 agonist)
OC(CN1CCN(c2cccc(C(F)(F)F)c2)CC1)c1c[nH]c2ccccc12 (configuration not stated)	5HT1a ag 55
O=C(CSc1nnc(Cc2cccs2)n1Cc1ccco1)Nc1cc(Cl)cc(Cl)c1	5HT1a antag 46
Nc1nc2c3ccccc3nc(Cc3ccccc3)n2n1	none
Cc1ccccc1Cn1nc(C)c(NC(=O)c2noc3c2CC(C(C)(C)C)CC3)c1C (configuration not stated)	none
CCCCN=c1sc(C(=O)OC)cc(=O)n1CCCC	none (no result: S1P1 ag pot, S1P3 agonist)
COC(=O)c1cc(S(=O)(=O)N2CCOCC2)c(N2CCOCC2)cc1N1CCOCC1	none (no result: 5HT1a antag)
CC(O)Cn1cnc2c1c(=O)n(C)c(=O)n2C (configuration not stated)	none (no result: 5HT1a antag)
COc1ccc(NC(=O)c2cc(-c3cccs3)on2)cc1OC	S1P1 ag pot 56
O=C(Nc1cccc(C(F)(F)F)c1)N1CCC(c2nc(-c3ccc(F)cc3)no2)CC1	S1P1 ag pot 58
COc1ccc(NC(=O)CSc2ccccn2)cc1OC	none
O=C(O)CCN1C(=O)NC2(CCCC2)C1=O	none
CCC(=O)N1CCc2cc(S(=O)(=O)Nc3ccc4c(c3)OCCO4)ccc21	none (no result: S1P1 ag pot, S1P3 agonist)
Cc1ccccc1S(=O)(=O)Cc1ccc(C(=O)N2CCN(c3cccc(C)c3C)CC2)o1	HTR1E agonist 32
O=C(NCc1ccccc1)N1CCN(c2ccccc2F)CC1	none
COc1ccc(OC)c(C2CC(=O)c3c([nH]c(C(=O)OC(C)C)c3C)C2)c1 (configuration not stated)	5HT1a antag 71, HTR1E antagonist 87
COc1ccc(C(=O)Nc2ccc(Cl)cc2C(=O)NCc2ccco2)cc1OC	HTR1E antagonist 40
Cc1oc(-c2ccc(Cl)cc2)nc1CN1CCC(C(=O)N2CCc3ccccc3C2)CC1	5HT1a ag 32

Source: PubChem (The Scripps Research Institute Molecular Screening Center)
